The values that follow come from ChEMBL document CHEMBL6115053, “Optimization and Characterization of N-Acetamide Indoles as Antimalarials That Target PfATP4” (J Med Chem, 2025).

Each structure is given as a SMILES string. Values after ≈ are worked out from the molar mass of the structure shown. Active and inactive are the calls of the source. The rule behind the calls is not given here.

Data set [1] deals with HepG2. Nature of the data set: (§1) Cytotoxicity against human HepG2 cells assessed as inhibition of cell growth incubated for 48 hrs by celltiterglo assay. The settings on record: hepg2, 48 h. The format is toxicity, cell-based. On the technique in general: ATP-based viability assays read luminescence as a measure of living cells.
Data set [2] deals with Plasmodium falciparum. Description: Antimalarial activity against trophozoite stage Plasmodium falciparum 3D7 at 10 times EC50 incubated for 48 hrs by SYBR Green dye based analysis. The data set is classed as functional, organism-based.
Data set [3] is described as follows: Metabolic stability in rat hepatocyte […] assessed as intrinsic clearance measured per 10^6 cells. The data set is classed as ADME, cell-based. Particulars: hepatocytes.
In data set [4] the test system is Plasmodium falciparum. Description: Antiplasmodial activity against W454-resistant population 1 Plasmodium falciparum 3D7 harboring Plasmodium falciparum ATP4 L928F mutant by LDH assay. The data set is classed as functional, organism-based.
Data set [5] has as its system Plasmodium falciparum. Nature of the data set: Antiplasmodial activity against Plasmodium falciparum 3D7 infected in human […] cells incubated for 72 hrs. The data set is classed as functional, organism-based. The settings on record: 3D7, 72 h.
Data set [6] concerns Plasmodium falciparum. Nature of the data set: Antiplasmodial activity against Plasmodium falciparum 3D7 infected in RBC assessed as reduction in extracellular parasite growth measured for 8 hrs by Giemsa-staining based microscopic analysis. The data set is classed as functional. Set-up: scale not given: the % may be the effect or the level left. An outline of the steps:
(§2)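 Giemsa-stained thin smears were read at 8 h and the percentages of extracellular and intracellular parasites counted, compared with untreated parasites at 0 h.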

Data set [7] has as its system Plasmodium falciparum. Description: Antimalarial activity against Plasmodium falciparum NF54 infected assessed as inhibition of female gamete formation incubated for 48 hrs by automated bright field microscopic analysis. The data set is classed as functional, organism-based. Particulars: NF54, 48 h.
Data set [8] deals with Plasmodium falciparum. Nature of the data set: Antiplasmodial activity against multidrug-resistant Plasmodium falciparum Dd2 harboring plasmodium falciparum ATP4 I398F/P990R/D1247Y mutant by SYBR green staining based analysis. The format is functional, organism-based.
The test system of data set [9] is Plasmodium falciparum. Nature of the data set: Antiplasmodial activity against W454-resistant population 2 Plasmodium falciparum 3D7 harboring Plasmodium falciparum ATP4 L928F mutant by LDH assay. The data set is classed as functional, organism-based.
Data set [10] has as its target T1, P-type sodium-transporting ATPase4 (Plasmodium falciparum (isolate 3D7), UniProt A0A143ZZK9).
T1 sequence (A0A143ZZK9 whole entry): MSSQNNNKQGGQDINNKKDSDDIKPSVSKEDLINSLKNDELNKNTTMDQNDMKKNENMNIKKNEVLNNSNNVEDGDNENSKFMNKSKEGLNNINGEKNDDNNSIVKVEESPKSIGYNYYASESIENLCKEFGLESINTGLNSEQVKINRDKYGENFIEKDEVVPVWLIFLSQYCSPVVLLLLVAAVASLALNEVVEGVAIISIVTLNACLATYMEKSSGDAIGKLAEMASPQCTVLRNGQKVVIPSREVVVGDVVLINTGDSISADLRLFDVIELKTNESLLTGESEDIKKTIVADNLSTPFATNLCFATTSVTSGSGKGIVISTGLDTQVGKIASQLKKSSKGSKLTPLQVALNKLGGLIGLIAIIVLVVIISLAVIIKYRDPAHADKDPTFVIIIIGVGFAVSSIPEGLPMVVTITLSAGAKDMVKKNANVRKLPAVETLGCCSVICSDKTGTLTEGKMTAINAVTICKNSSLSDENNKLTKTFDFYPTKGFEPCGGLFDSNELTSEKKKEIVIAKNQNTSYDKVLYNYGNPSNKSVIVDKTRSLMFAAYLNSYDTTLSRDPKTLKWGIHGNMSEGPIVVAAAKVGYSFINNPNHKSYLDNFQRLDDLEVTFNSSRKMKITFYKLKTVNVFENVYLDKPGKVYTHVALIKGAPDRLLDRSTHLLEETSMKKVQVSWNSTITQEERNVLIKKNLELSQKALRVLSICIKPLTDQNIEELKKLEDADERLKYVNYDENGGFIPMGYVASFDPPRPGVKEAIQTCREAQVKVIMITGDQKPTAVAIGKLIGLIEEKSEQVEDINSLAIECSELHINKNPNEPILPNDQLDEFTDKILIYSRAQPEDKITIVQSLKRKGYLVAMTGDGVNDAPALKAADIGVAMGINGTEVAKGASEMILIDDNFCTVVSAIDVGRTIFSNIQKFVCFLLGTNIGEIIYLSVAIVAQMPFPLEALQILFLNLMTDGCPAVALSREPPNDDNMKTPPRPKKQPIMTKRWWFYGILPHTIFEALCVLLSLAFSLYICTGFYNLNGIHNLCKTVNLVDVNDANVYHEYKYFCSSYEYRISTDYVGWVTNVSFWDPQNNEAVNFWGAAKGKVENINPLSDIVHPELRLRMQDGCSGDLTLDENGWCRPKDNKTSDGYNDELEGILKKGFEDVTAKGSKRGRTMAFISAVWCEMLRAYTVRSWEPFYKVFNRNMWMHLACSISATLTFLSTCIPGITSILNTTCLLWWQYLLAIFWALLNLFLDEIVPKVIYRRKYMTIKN
Description: Inhibition of Plasmodium falciparum 3D7 ATP4 assessed as increase in Na+ concentration in parasite cytosol measured for 60 mins. The format is subcellular.

The subject of data set [11] is Plasmodium falciparum. Description: Antiplasmodial activity against multidrug-resistant Plasmodium falciparum Dd2 harboring plasmodium falciparum ATP4 G358S mutant by SYBR green staining based analysis. The data set is classed as functional, organism-based.
In data set [12] the test system is Plasmodium falciparum. Description: Antiplasmodial activity against Plasmodium falciparum 3D7 infected in human […] cells. The data set is classed as functional, organism-based.
The test system of data set [13] is Plasmodium falciparum. Nature of the data set: Antiplasmodial activity against N-(2,6-difluorophenyl)-2-(6-(5-methyl-1,3,4-oxadiazol-2-yl)-1H-indol-1-yl)acetamide-resistant Plasmodium falciparum Dd2 harbouring ATP4 genome with 2.8 fold CNV by SYBR green staining based analysis. The format is functional, organism-based.
In data set [14] the test system is Plasmodium falciparum. Nature of the data set: Antiplasmodial activity against N-(2,6-difluorophenyl)-2-(6-(5-methyl-1,3,4-oxadiazol-2-yl)-1H-indol-1-yl)acetamide-resistant Plasmodium falciparum Dd2 harboring plasmodium falciparum ATP4 F156L mutant by SYBR green staining based analysis. The data set is classed as functional, organism-based.
A short description of data set [15]: Lipophilicity, logD of compound at pH 7.4 by shake-flask method. The data set is classed as physicochemical. Particulars: buffer.
Data set [16] in a line: Metabolic stability in human liver microsome assessed as intrinsic clearance. The format is ADME. The settings on record: microsomes.
The subject of data set [17] is Plasmodium falciparum. Description: Antiplasmodial activity against N-(2,6-difluorophenyl)-2-(6-(5-methyl-1,3,4-oxadiazol-2-yl)-1H-indol-1-yl)acetamide-resistant Plasmodium falciparum Dd2 harboring plasmodium falciparum ATP4 D425E mutant by SYBR green staining based analysis. The data set is classed as functional, organism-based.
Data set [18] can be described thus: Aqueous solubility in PBS buffer at pH 7.4. The data set is classed as physicochemical.
Data set [19] relates to Plasmodium falciparum. Description: Antiplasmodial activity against Plasmodium falciparum 3D7 infected in RBC assessed as reduction in parasite growth measured for 8 hrs by Giemsa-staining based microscopic analysis. The format is functional, organism-based. In short, it runs like this:
as §2

Data set [20] is described as follows: Metabolic stability in mouse liver microsome assessed as intrinsic clearance. The settings on record: microsomes. The format is ADME. For orientation: Liver microsomes are a subcellular fraction often used to study metabolism.
For data set [21], the target named is T2, P-type sodium-transporting ATPase4 (Plasmodium falciparum (isolate 3D7)) (UniProt A0A143ZZK9).
T2 sequence (whole entry): T1 sequence (A0A143ZZK9 whole entry)
Nature of the data set: Inhibition of Plasmodium falciparum 3D7 ATP4 assessed as increase in Na+ concentration in parasite cytosol upto 1000 nM measured for 60 mins. The format is subcellular.

Data set [22] deals with Plasmodium falciparum. Nature of the data set: Antimalarial activity against Plasmodium falciparum NF54 infected assessed as inhibition of male gamete formation incubated for 48 hrs by automated bright field microscopic analysis. The data set is classed as functional, organism-based. The settings on record: NF54, 48 h.
Data set [23] relates to HepG2. Nature of the data set: Cytotoxicity against human HepG2 cells. The data set is classed as functional.
Data set [24] concerns Plasmodium falciparum. Description: Antiplasmodial activity against asexual Plasmodium falciparum 3D7 infected in human […] cells assessed as reduction in parasite growth measured for 72 hrs by LDH assay. The data set is classed as functional, organism-based. The settings on record: 3D7, 72 h.
In data set [25] the test system is Plasmodium falciparum. Description: Antiplasmodial activity against W454-resistant population 3 Plasmodium falciparum 3D7 harboring Plasmodium falciparum ATP4 L928F mutant by LDH assay. The data set is classed as functional, organism-based.
The subject of data set [26] is Plasmodium falciparum. Description: Antiplasmodial activity against multi-drug resistant Plasmodium falciparum Dd2. The format is functional, organism-based.
Data set [27] relates to Plasmodium falciparum. Description: Antiplasmodial activity against multidrug resistant Plasmodium falciparum Cam3.1 incubated for 48 hrs by SYBR staining based fluorometer assay. The format is functional, organism-based. Particulars: Cam3.1, 48 h.
Data set [28] deals with Plasmodium falciparum. Nature of the data set: Antimalarial activity against synchronized-ring stage Plasmodium falciparum 3D7 assessed as reduction in parasitemia at 10 times EC50 measured at 72 hrs post-treatment by LDH assay. The format is functional, organism-based. In short, it runs like this: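 Parasite reduction ratio assay in P. falciparum 3D7 with an LDH read-out. Means and SDs were taken from three replicate experiments.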

Data set [29] has as its system Plasmodium falciparum. Description: Antiplasmodial activity against multidrug resistant Plasmodium falciparum W2mef incubated for 48 hrs by SYBR staining based fluorometer assay. The format is functional, organism-based.
The subject of data set [30] is Plasmodium falciparum. Nature of the data set: Antimalarial activity against trophozoite stage Plasmodium falciparum 3D7 assessed as reduction in parasitemia at 10 times EC50 incubated for 24 hrs by SYBR Green dye based analysis. The data set is classed as functional, organism-based.
The next data set relates to Plasmodium knowlesi. Nature of the data set: Antiplasmodial activity against wild type Plasmodium knowlesi YH1 incubated for 30 hrs by SYBR staining based flow cytometry assay. The format is functional, organism-based. Particulars: YH1, 30 h. For orientation: A flow cytometer gives signals particle by particle.
Data set [31] is described as follows: as §1. The data set is classed as toxicity, cell-based. Particulars: HepG2 cells.

Usually CC50 stands for the concentration at which the toxic effect on the cells reaches its halfway point. The EC50 is the concentration that produces a half-maximal response. In general, IC50 refers to the concentration that gives 50% inhibition. What is called logD is lipophilicity at a set pH, counting ionised and neutral species. As a reminder, the solubility (kinetic) is the concentration staying in solution when a stock, usually in DMSO, is diluted into the medium.

As to `Cc1nnc(-c2ccc3ccn(CC(=O)Nc4ccccc4Cl)c3c2)o1`, the CC50 with HepG2 [1] and in the data set on HepG2 [23] was over 40000 nM each time. Further, the outcome with Plasmodium falciparum [2] and in the data set on Plasmodium falciparum [19] was Active. Besides, the “intrinsic clearance (CLint)” value is over 92 uL/min/10^6 cells in [3], over 462 µL/min/mg in data set [16] and 410 µL/min/mg in data set [20]. Moreover, the EC50 was over 10000 nM with Plasmodium falciparum [4]; 569 nM with Plasmodium falciparum [5]; 5000 nM in the data set on Plasmodium falciparum [7]; 2540 nM in the data set on Plasmodium falciparum [8]; over 10000 nM with Plasmodium falciparum [9]; 1280 nM in the data set with Plasmodium falciparum [11]. Besides, the EC50 stood at 667 nM with Plasmodium falciparum [12]; 901 nM in the data set on Plasmodium falciparum [13]; 1160 nM with Plasmodium falciparum [14]; 786 nM with Plasmodium falciparum [17]; 3600 nM in the data set on Plasmodium falciparum [22]; 667 nM in the data set with Plasmodium falciparum [24]. This compound had an EC50 in the data set on Plasmodium falciparum [25] of over 10000 nM. The Activity with Plasmodium falciparum [6] is given as 3.5%. Further, in [10], the IC50 was about 400 nM. Also, the logD in data set [15] came out at 3.1. The same compound displayed a solubility (kinetic) in data set [18] of 10.9 µM (≈ 4 µg/mL). In addition, in data set [21], the inhibition entry is “Active”.

Turning to `CCc1nnc(-c2ccc3ccn(CC(=O)Nc4cc(OC)c(OC)c(OC)c4)c3c2)o1`, the EC50 with Plasmodium falciparum [26] worked out at 320 nM; in the data set on Plasmodium falciparum [4], 1940 nM; with Plasmodium falciparum [27] it was 381 nM; in the data set with Plasmodium falciparum [5], 123 nM; in the data set on Plasmodium falciparum [7] it was 7200 nM; in the data set with Plasmodium falciparum [8] it was 238 nM. The EC50 with Plasmodium falciparum [9] is 1990 nM; in the data set on Plasmodium falciparum [11] it was 1370 nM; in the data set with Plasmodium falciparum [13] it was 290 nM; in the data set with Plasmodium falciparum [17] it was 241 nM; with Plasmodium falciparum [29], 272 nM; in the data set on Plasmodium knowlesi it was 431 nM. In addition, the EC50 with Plasmodium falciparum [22] stood at 7400 nM; with Plasmodium falciparum [25], 1800 nM. Also, the result in the data set with Plasmodium falciparum [2], in the data set with Plasmodium falciparum [28] and in the data set on Plasmodium falciparum [30] was Active. Further, the IC50 in data set [10] was about 400 nM. For the same compound, the inhibition entry in data set [21] was “Active”. The CC50 in the data set on HepG2 [23] was over 40000 nM.

Regarding `Cc1nc(-c2ccc3ccn(CC(=O)Nc4ccccc4Cl)c3c2)no1`, the CC50 at 48 h in [31] was over 40000 nM. Besides, the EC50 with Plasmodium falciparum [24] was determined as 955 nM.
